# Compound activity (PubChem)
# Most compounds without a hit are left out; they make up all but 2.4% or so of the library.
# Neddylation inh – blocks human cullin neddylation | actives 0.58% (n = 360,000) | inhibition, % at 25 µM | TR-FRET cullin neddylation, biochemical; in the data active = inhibition above about 36%
# Rpn11 inh – inhibitors of human proteasome Rpn11; O00487; human 26S proteasome, Ub4-pepOG fluorescence polarization; 20S core pre-blocked with epoxomicin; inhibition, % at 20 µM; actives 0.59% (n = 360,000);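 active = inhibition at 20 µM, scaled to each plate's controls, above about 33%, limit read from the data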
# Rin1-Abl PPI inh – human Rin1-Abl interaction inhibition | TR-FRET Rin1/Abl binding, biochemical | inhibition, % at 7.35 µM | AID 588664 | actives 0.4% (n = 360,000) | P00519+Q13671; in the data active = inhibition above about 5%, passing the limit was not always enough
# CSN deneddyl inh – CSN deneddylation inhibition. Q92905. Purified CSN, SCF-Nedd8-OG deneddylation, fluorescence polarization. inhibition, % at 12.5 µM. actives 0.38% (n = 360,000). AID 651999;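 active = pattern-corrected inhibition above about 35%, with an unprinted fluorescence ratio check between 0.5 and 1.5, limit read from the data, passing the limit was not always enough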;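 also: 0% = enzyme with substrate and 100% = substrate without enzyme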
#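 Material: human Csn5 produced in HEK293T cells; Input: enzyme 0.24 nM; Reagent: SCFSkp2-Nedd8OG substrate at 10 nM final; Dosing: 12.5 µM compound; Incubation: 90 min reaction at room temperature; Detection: fluorescence polarization of the substrate; Evaluation: % inhibition of substrate cleavage by Csn5; Control set: substrate-only high control, full reaction low control.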
# TPT1 inhibitor – blocks Candida albicans tRNA 2'-phosphotransferase; recombinant caTPT1, FP RNA substrate dephosphorylation; actives 0.81% (n = 300,000); inhibition, % at 5 µM;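 active = inhibition above the mean of all tested compounds plus 3 SD, set per screening campaign, cut at about 24% in these data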;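 also: plate controls were DMSO alone for no effect and ferristatin control at 100 nM for full effect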
# HNF4A DNA FP – change in binding of human HNF4 alpha to DNA; P41235; HNF4a-FITC DNA binding, fluorescence polarization, 1 h; activity change, % at 10 µM; actives 0.3% (n = 360,000); AID 1224865; in the data active = activity change above about 30%, passing the limit was not always enough
# Target sequence (P41235 whole entry, looked up): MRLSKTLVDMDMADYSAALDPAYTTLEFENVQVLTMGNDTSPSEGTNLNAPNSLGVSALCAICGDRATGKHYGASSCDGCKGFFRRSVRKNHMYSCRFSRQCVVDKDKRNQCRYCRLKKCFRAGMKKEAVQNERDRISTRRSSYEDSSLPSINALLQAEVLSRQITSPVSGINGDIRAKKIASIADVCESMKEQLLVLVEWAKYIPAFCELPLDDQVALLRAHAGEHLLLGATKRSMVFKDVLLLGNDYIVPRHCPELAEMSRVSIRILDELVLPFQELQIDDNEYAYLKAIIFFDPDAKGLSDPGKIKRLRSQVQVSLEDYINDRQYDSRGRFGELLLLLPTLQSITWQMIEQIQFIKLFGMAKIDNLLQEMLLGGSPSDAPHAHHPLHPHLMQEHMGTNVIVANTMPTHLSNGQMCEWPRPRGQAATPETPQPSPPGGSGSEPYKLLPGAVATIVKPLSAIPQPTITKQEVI
# Rin1-Abl confirm – confirmation of inhibitors of human Rin1-Abl interaction; shares compounds with Rin1-Abl PPI inh; TR-FRET Rin1-Abl binding, purified proteins; inhibition, % at 7.35 µM; actives 49% (n = 1,300); AID 602124; in the data active = inhibition above about 6.5%
# GFP quench-1 – GFP fluorescence interference artifact. actives 8.5% (n = 1,300). inhibitors/quenchers counterscreen. shares compounds with Rin1-Abl PPI inh. inhibition, % at 6.75 µM; in the data active = inhibition above about 6.5%;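 also: ABL1-eGFP fusion protein alone without its partner RIN1-SBP; 0% = protein with vehicle and 100% = wells lacking protein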
# GFP quench DR – GFP fluorescence interference dose response; GFP fluorescence interference/quenching counterscreen; 230 tested, under 10 active; IC50, µM; shares compounds with Rin1-Abl PPI inh; AID 602182;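 also: ABL1-eGFP fusion protein alone without its RIN1 binding partner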
# GFP quench-2 – GFP quenching artifact for Rin1-Abl inhibitor hits; AID 602397; GFP fluorescence quenching counterscreen, biochemical; IC50, µM; 25 tested, under 10 active; shares compounds with Rin1-Abl PPI inh
# Active calls of the source: *; nt = no result shown. Unless noted, no rule for the calls is given here.
SMILES,Neddylation inh,Rpn11 inh,Rin1-Abl PPI inh,CSN deneddyl inh,TPT1 inhibitor,HNF4A DNA FP,Rin1-Abl confirm,GFP quench-1,others
CCOC(=O)CCCCCC(=O)Nc1ccc2c(c1)CC(=O)N([C@H](C)CO)C[C@@H](C)[C@H](CN(C)Cc1ccc3c(c1)OCO3)O2,7.7,4.3,15.8*,2.9,nt,-3.4,17.6*,-0.7,GFP quench DR=>67.7
COc1ccc(C2C3=C(CC(C)(C)CC3=O)Oc3ncn(CCO)c(=N)c32)cc1OC (stereo not drawn),3.6,2.4,14.4*,1.6,0.2,0.3,1.3,0.3,
COc1ccccc1N1CCN(S(=O)(=O)CCNC(=O)Cc2ccc(F)cc2)CC1,3.8,-2.8,3.8,-4.4,0.4,-1.1,nt,nt,
COC(=O)c1ccc(COC(=O)C23CC4CC(CC(O)(C4)C2)C3)o1,1.5,3.7,19.7*,1.0,0.5,0.0,16.7*,0.7,GFP quench DR=>67.5
O=C(CSc1nnc(-c2cccnc2)n1-c1ccccc1)Nc1ccccc1,0.5,-4.9,2.1,0.9,-2.4,-1.6,nt,nt,
O=c1c(-c2ccccc2)coc2c(CN3CCCC3)c(O)ccc12,nt,-2.0,5.9*,0.9,1.5,-0.1,-2.4,0.0,
O=c1c(O)c(-c2ccc(O)c(O)c2)oc2cc(O)ccc12,33.2,-4.9,22.7*,5.5,nt,1.7,22.1*,1.7,GFP quench DR=>67.6
CN(CC(=O)Nc1ccccc1C(F)(F)F)C(=O)C1=COCCO1,-4.0,-1.4,0.8,-2.9,-0.2,1.1,nt,nt,
CN1OC[C@@H]2CN(C(=O)CCc3ccccc3)[C@H](c3ccccc3Br)C[C@@H]21,0.6,-4.2,14.5*,1.4,nt,0.6,11.6*,-0.3,
COc1ccc(S(=O)(=O)N(C)C[C@H]2Oc3ccc(NC(=O)CCC(F)(F)F)cc3C(=O)N([C@H](C)CO)C[C@@H]2C)cc1,9.2,-3.2,16.5*,-4.5,nt,-0.8,15.3*,-1.1,
O=C(Nc1cccc(C(F)(F)F)c1)c1cccnc1NCCO,26.3,-3.6,6.9*,2.3,-2.0,4.0,0.8,0.4,
O=C(Nc1sc2c(c1C(=O)N1CCOCC1)CCCCC2)c1cccnc1,-5.7,1.8,1.5,-16.7,-5.3,0.2,nt,nt,
O=S(=O)(c1ccccc1)N1CCN(c2ncccn2)CC1,-0.8,4.5,1.5,-2.7,1.4,0.9,nt,nt,
O=C(NCCN1C(=O)S/C(=C/c2cccnc2)C1=O)C1CC(=O)N(Cc2ccccc2)C1 (stereo not drawn),-9.3,3.1,-0.1,0.5,-3.9,-3.2,nt,nt,
O=C(CSc1nnc(Cn2c(=O)sc3ccccc32)n1-c1ccccc1)Nc1nccs1,-4.5,-6.8,9.6*,-3.2,1.2,2.3,2.9,2.3,
CCCC(=O)Nc1sc2c(c1C#N)CCCC2,3.2,-6.0,0.0,-2.0,-7.1,-1.5,nt,nt,
CCc1nc2c(OCc3ccc(F)cc3)cccn2c1N(C)C(=O)C(C)C,2.8,-6.8,-0.8,4.3,nt,8.5,nt,nt,
CC(C)Cn1cnc2c(c1=N)C(c1ccccc1)C1=C(CC(C)(C)CC1=O)O2 (stereo not drawn),12.6,3.8,7.0*,6.8,-2.4,-0.6,0.6,-0.8,
O=c1[nH]c(/C=C\c2ccc(O)c(O)c2)nc(O)c1[N+](=O)[O-],-2.8,-5.4,8.3*,0.5,nt,-1.3,8.2*,5.9,
Cn1c(=O)c2c(nc(-n3ccnc3)n2Cc2ccc(Cl)cc2Cl)n(C)c1=O,3.9,2.9,71.6*,0.9,-2.0,1.8,67.6*,-0.4,GFP quench DR=>67.5;GFP quench-2=>67.5
CN(C)c1ccc(/C=N/NC(=O)c2sccc2-n2cccc2)cc1,23.4,4.2,0.7,5.3,2.3,-0.3,nt,nt,
CCc1ccc(C(=O)Cc2cc3cccc(OC)c3oc2=O)cc1,-15.6,-3.0,8.5*,0.5,-0.8,-2.2,0.6,-0.4,
O=C(N/N=C/c1cn(Cc2cccc(F)c2)c2ccccc12)c1cc(O)cc(O)c1,39.0,34.0,14.4*,52.8,nt,-62.1,8.7*,10.2*,
